Measured values gathered from unrelated publications.
Compare with care: the assays were run in different laboratories.
Target: Mu-type opioid receptor (OPRM1, Homo sapiens, UniProt P35372)

SMILES	effect on	technique	notes	endpoint	result
CCCCCCCCC[C@@H]1CC(=O)NCC(=O)N[C@H](Cc2ccc(O)cc2)C(=O)NCC(=O)N[C@@H](Cc2ccccc2)C(=O)O1	ligand displacement	radioligand	–	IC50	16000 nM
Cc1cc(O)cc(C)c1C[C@H](N)C(=O)N1Cc2ccccc2C[C@H]1C(=O)NCC(=O)NCc1ccc([N+](=O)[O-])cc1	ligand displacement	radioligand	cell membranes	Ki	4.5 nM
CC(CCc1ccc(O)cc1)NCCc1ccc(O)c(O)c1 (stereo not drawn)	ligand displacement	radioligand	–	IC50	1660 nM
Oc1ccc2c3c1O[C@H]1c4ncc(-c5ccccc5)cc4C[C@@]4(OCCCc5cccnc5)[C@@H](C2)N(CC2CC2)CC[C@]314	cell-free assay	–	–	Ki	3.96 nM
CC(CCc1ccccc1)NC(C)C(O)c1ccc(O)cc1 (stereo not drawn)	ligand displacement	radioligand	–	IC50	9950 nM
COc1ncccc1-c1cnn2ccc(N3CCN(C(=O)OC(C)C)CC3)nc12	cell-free assay	–	–	IC50	> 30000 nM
Oc1cccc([C@@]23CCC[C@@H](C2)N(CCc2ccccc2)C[C@H]3O)c1 (relative stereo)	cell-free assay	–	–	Ki	~5 nM
CC(NCCc1ccc(O)cc1)C(O)c1ccc(O)cc1 (stereo not drawn)	ligand displacement	radioligand	–	IC50	9180 nM
Cc1ccc(CNC(=O)CNC(=O)[C@@H]2Cc3ccccc3CN2C(=O)[C@@H](N)Cc2c(C)cc(O)cc2C)cc1	ligand displacement	radioligand	cell membranes	Ki	3.7 nM
COc1cc(-c2cnc3c(c2)C[C@@]2(OCCCc4ccccc4)[C@H]4Cc5ccc(O)c6c5[C@@]2(CCN4CC2CC2)[C@H]3O6)ccn1	cell-free assay	–	–	Ki	< 10 nM
Cc1cc(O)cc(C)c1C[C@H](N)C(=O)N1Cc2ccccc2C[C@H]1C(=O)NCC(=O)NC(c1ccccc1)c1ccccc1	ligand displacement	radioligand	cell membranes	Ki	1.71 nM
CN[C@]1(c2ccccc2Cl)CCCCC1=O	ligand displacement	radioligand	–	Ki	3000 nM
